The text below walks through data of ChEMBL document CHEMBL1275590, “Novel arylimidamides for treatment of visceral leishmaniasis” (Antimicrob Agents Chemother, 2010).

For data set [1], the system named is Mus musculus. The data set is described as follows: Toxicity in BALB/c mouse assessed as occurrence of edema at 150 mg/kg/day, po. It is filed as organism-based. Details: route oral. The note with it: in vivo. In a few lines: (§1)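 Female BALB/c mice (n = 5 per dose), dosed once daily for 5 consecutive days p.o. (20 ml/kg) or i.v. (10 ml/kg) with compound in sterile water, prepared fresh daily under yellow light. Vehicle controls n = 5 per route. Clinical observations, body weights, serum chemistry and hematology on day 6 before necropsy; histopathology of formalin-fixed tissues. Chemistry analysed by one-way ANOVA with Dunnett's posttest.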

The nature of data set [2]: Tmax in Swiss Webster mouse at 4.9 mg/kg, iv by HPLC-MS/MS analysis. The class given is ADME, organism-based. Details: dose 4.9 mg/kg, route intravenous. The note with it: in vivo. In a few lines:
(§2)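 Male Swiss Webster mice (n = 3 per time point), single dose by oral gavage (sterile water solution) or tail-vein bolus i.v. (water diluted 1:1 with 2× saline, over ~10–20 s); dose volume 5 ml/kg. Terminal blood sampled from 5 min to 72 h postdose; plasma quantified by HPLC-MS/MS (positive-ion SRM). Noncompartmental analysis gave Cmax, Tmax, AUC0-∞, CL, Vss; bioavailability from p.o. versus i.v. exposure.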

The subject of data set [3] is Mus musculus. The data set is described as follows: Hepatotoxicity in BALB/c mouse assessed as alkaline phosphatase level in serum at 10 mg/kg/day, iv administered for five days (Rvb= 134 U/L). The class given is toxicity, organism-based. Details: route intravenous. The note with it: in vivo.
Data set [4] deals with Mus musculus. Kind of data set: Toxicity in BALB/c mouse assessed as ruffled fur at 50 mg/kg/day, ip administered for five days. It is filed as organism-based. Details: route intraperitoneal. The note with it: in vivo.
The nature of data set [5]: Cmax in Swiss Webster mouse at 131 mg/kg, po by HPLC-MS/MS analysis. It is filed as ADME, organism-based. The note with it: in vivo. Details: dose 131 mg/kg, route oral. An outline of the steps:
(§3)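 Male Swiss Webster mice, n = 3 per time point. For i.v., the compound was dissolved in sterile water, diluted 1:1 with 2× saline, and given as a tail-vein bolus over ~10–20 s. For p.o., it was given by gavage in sterile water. Dose volume was 5 ml/kg. Terminal plasma was taken from 5 min to 72 h and measured by HPLC-MS/MS (calibration 2.5–10,000 nM). Parameters came from noncompartmental analysis.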

Data set [6] is described as follows: Cmax in Swiss Webster mouse at 16.5 mg/kg, po by HPLC-MS/MS analysis. Details: dose 16.5 mg/kg, route oral. The class given is ADME, organism-based. The note with it: in vivo. In a few lines: as §3
The nature of data set [7]: Oral bioavailability in Swiss Webster mouse at 131 mg/kg by HPLC-MS/MS analysis. It is filed as ADME, organism-based. The note with it: in vivo. An outline of the steps: as §2
In data set [8] the test system is Mus musculus. Kind of data set: Toxicity in BALB/c mouse assessed as decrease in liver weight at 150 mg/kg/day, po administered for five days. Details: route oral. The class given is organism-based. The note with it: in vivo. In a few lines:
as §1

The test system of data set [9] is Mus musculus. Kind of data set: Toxicity in BALB/c mouse at 50 mg/kg/day, po administered for five days. The class given is organism-based. Details: route oral. The note with it: in vivo.
Data set [10] relates to Mus musculus. The data set is described as follows: Hepatotoxicity in BALB/c mouse assessed as alkaline phosphatase level in serum at 30 mg/kg/day, iv administered for five days (Rvb= 134 U/L). The class given is toxicity, organism-based. Details: route intravenous. The note with it: in vivo.
Data set [11] deals with Leishmania donovani. The data set is described as follows: Antileishmanial activity against Leishmania donovani WR378 infected in golden Syrian hamster assessed as reduction in bone marrow parasitemia at 30 mg/kg/day, po administered for five days. The class given is functional. The note with it: 120 h. An outline of the steps: (§4)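 11-day golden hamster VL model adapted from an 8-day method, using L. donovani WR378 metacyclic promastigotes. Dosing was oral, once daily for 5 days. Animals were euthanized on day 11 post-infection. Liver, spleen and femoral bone marrow (flushed with Schneider's medium) were harvested.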

The nature of data set [12]: Induction of mutagenicity in Salmonella serovar Typhimurium TA 98 assessed as number of revertant colonies at 50 ug by Ames assay in presence of Aroclor 1254-induced rat liver S9 metabolic activation system. It is filed as toxicity, subcellular, Salmonella enterica subsp. enterica serovar Typhimurium. In a few lines:
(§5)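 Plate incorporation test, S. Typhimurium TA98 (and TA100), with or without Aroclor 1254-induced rat liver S9 (10% vol/vol). Compound dissolved in sterile water, serially diluted to 1–1,000 or 1–500 μg/plate. Positive controls: 2-nitrofluorene and sodium azide without S9, 2-aminoanthracene with S9; water and DMSO vehicle controls. Revertant colonies and background lawn scored; mutagen if mean revertants ≥2-fold solvent control. Single experiment.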
A general note: The Ames test detects mutagens through reverse mutation in bacteria.

The test system of data set [13] is Leishmania donovani. Kind of data set: Antileishmanial activity against Leishmania donovani WR378 infected in golden Syrian hamster assessed as reduction in bone marrow parasitemia at 50 mg/kg/day, po administered for five days. The class given is functional. The note with it: 120 h. In a few lines: as §4
Data set [14] is described as follows: Induction of mutagenicity in Salmonella serovar Typhimurium TA 100 assessed as number of revertant colonies at 500 ug by Ames assay. The class given is toxicity, Salmonella enterica subsp. enterica serovar Typhimurium. The note with it: in vivo. An outline of the steps:
(§6)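 Ames plate incorporation with S. Typhimurium TA98 and TA100, with or without Aroclor 1254-induced rat liver S9 (10% vol/vol). Compound was dissolved in sterile water and serially diluted to 1–500 μg/plate. Positive controls were 2-nitrofluorene and sodium azide without S9, and 2-aminoanthracene with S9; sterile water and DMSO served as vehicles. Revertant colonies and background lawn were scored. A mutagen was defined as a mean revertant count at least 2-fold over solvent control. Single experiment.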

Data set [15] is described as follows: Induction of mutagenicity in Salmonella serovar Typhimurium TA 98 assessed as number of revertant colonies at 50 ug by Ames assay. The class given is toxicity, Salmonella enterica subsp. enterica serovar Typhimurium. An outline of the steps: as §5
Data set [16] can be described thus: Induction of mutagenicity in Salmonella serovar Typhimurium TA 98 assessed as number of revertant colonies at 5 ug by Ames assay in presence of Aroclor 1254-induced rat liver S9 metabolic activation system. It is filed as toxicity, subcellular, Salmonella enterica subsp. enterica serovar Typhimurium. An outline of the steps: as §5
Data set [17] relates to Mus musculus. Kind of data set: Toxicity in BALB/c mouse assessed as hypoactivity at 50 mg/kg/day, ip administered for five days. Details: route intraperitoneal. The note with it: in vivo. It is filed as organism-based.
Data set [18] can be described thus: Induction of mutagenicity in Salmonella serovar Typhimurium TA 98 assessed as number of revertant colonies at 100 ug by Ames assay. The note with it: in vivo. It is filed as toxicity, Salmonella enterica subsp. enterica serovar Typhimurium. In a few lines:
as §6

The nature of data set [19]: Drug level in Swiss Webster mouse spleen at 70 mg/kg, po after 2 hrs by HPLC/UV analysis. The note with it: read-out: Drug uptake.
Data set [20] is described as follows: Induction of mutagenicity in Salmonella serovar Typhimurium TA 100 assessed as number of revertant colonies at 10 ug by Ames assay in presence of Aroclor 1254-induced rat liver S9 metabolic activation system. The class given is toxicity, subcellular, Salmonella enterica subsp. enterica serovar Typhimurium. In a few lines: as §6
Data set [21] can be described thus: Induction of mutagenicity in Salmonella serovar Typhimurium TA 98 assessed as number of revertant colonies at 5 ug by Ames assay. The class given is toxicity, Salmonella enterica subsp. enterica serovar Typhimurium. The note with it: in vivo. In a few lines:
as §6

Data set [22] can be described thus: Drug level in Swiss Webster mouse liver at 5 mg/kg, iv after 2 hrs by HPLC/UV analysis. The note with it: read-out: Drug uptake.
For data set [23], the system named is Mus musculus. The data set is described as follows: Hepatotoxicity in BALB/c mouse assessed as AST level in serum at 30 mg/kg/day, iv administered for five days (Rvb= 65 U/L). The note with it: in vivo. It is filed as toxicity, organism-based. Details: route intravenous.
Data set [24] deals with Mus musculus. The data set is described as follows: Hepatotoxicity in BALB/c mouse assessed as ALT level in serum at 100 mg/kg/day, po administered for five days (Rvb= 36 U/L). The class given is toxicity, organism-based. Details: route oral. The note with it: in vivo.
Data set [25] in a line: Tmax in Swiss Webster mouse at 5 mg/kg, iv by HPLC-MS/MS analysis. The class given is ADME, organism-based. Details: dose 5 mg/kg, route intravenous. The note with it: in vivo. An outline of the steps: as §2
The subject of data set [26] is Leishmania donovani. Kind of data set: Antileishmanial activity against Leishmania donovani WR378 infected in golden Syrian hamster assessed as reduction in spleen parasitemia at 30 mg/kg/day, po administered for five days. The class given is functional. The note with it: 120 h. In a few lines:
as §4

Data set [27] has as its system Mus musculus. Kind of data set: Toxicity in BALB/c mouse at 100 mg/kg/day, po administered for five days. The class given is organism-based. Details: route oral. The note with it: in vivo. An outline of the steps:
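Five-day repeat-dose study in female BALB/c mice (n = 5 per dose level): oral dosing once daily for five consecutive days in sterile water prepared fresh daily under yellow light, 20 ml/kg. Vehicle controls received sterile water only. Clinical observations and body weights were recorded, with blood for hematology and serum chemistry taken on day 6 before necropsy. A veterinary pathologist examined formalin-fixed tissues.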

One may read the Tmax as the time at which the peak concentration occurs. What is called Cmax is the highest concentration seen after dosing. What is called bioavailability is the share of a dose that reaches the circulation, judged against a reference dose that is usually intravenous. The term inhibition in vivo denotes the share of the control response that was lost under treatment.

In the case of `CCOc1cc(NC(=N)c2ccccn2)ccc1-c1ccc(-c2ccc(NC(=N)c3ccccn3)cc2OCC)o1`, the Activity result in data set [1] is “Toxic”; in data set [3], 118 U/L; in data set [4], “Toxic”; in [8], “Toxic”. The Tmax in data set [2] came to 5 min. Moreover, the Cmax in data set [5] was 1.68 µM; in data set [6], 0.02 µM. The molecule further registered a bioavailability in [7] of 25%.
Consider `CC(C)Oc1cc(NC(=N)c2ccccn2)ccc1-c1ccc(-c2ccc(NC(=N)c3ccccn3)cc2OC(C)C)o1`, for which the Activity entry in data set [9] is “Non-toxic”; in data set [10] it was 118 U/L; in [12], 39; in [14] it was “Toxic”; in data set [15], 28; in data set [16], 48. Also, the Activity result was “Toxic” in data set [17]; 34 in [18]; 148 in data set [20]; 29 in [21]; 73 U/L in data set [23]; 34 U/L in [24]. Moreover, in data set [27], the Activity entry is recorded as “Non-toxic”. In addition, the inhibition in vivo at 30 mg/kg/day in data set [11] turned out to be 24%; in data set [26], 67%. Also, the inhibition in vivo at 50 mg/kg/day in data set [13] amounted to 70%. Besides, the concentration at 2 h amounted to 43.1 µM in data set [19] and 18.7 µM in [22]. The Tmax in [25] came to 5 min.
